One test deals with E. coli. The experiment in a line: Viable count analysis. The class given is cell-based, Escherichia coli. The note with it: GGL27 1 µM, 1 hour at 37°C, normal human citrated plasma; Fig. 3h. The procedure, abridged: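 Mid-exponential E. coli grown in Todd-Hewitt broth and washed. 2 x 10^8 cfu/ml incubated 60 min at 37°C with test peptide in 100% human citrated plasma, or in plasma pretreated 3 h with IdeS (0.2 µg/µl) to remove IgG. Serial dilutions plated on TH agar overnight at 37°C; cfu counted and expressed as % survival, mean ± SD.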

The subject of a further test is bacteria. The note with it: buffer with physiological salt content or plasma; ref [7]; cited from earlier work.
For test [1], the system named is intrinsic pathway of coagulation. The experiment in a line: aPTT clotting assay in crocodile plasma. It counts as biochemical, crocodile (Crocodylus siamensis). The note with it: peptide 50 µM in citrated crocodile plasma; n=3; Fig. 4b; words.
Test [2] has the same test system. The experiment in a line: aPTT clotting assay in turkey plasma. The class given is biochemical. Conditions: peptide 50 µM in citrated turkey plasma; n=3; Fig. 4c; words.

The text below walks through data of article PMC5955456 (Virulence, 2018).

No end group written: not given here.

Regarding GGLIKTKRKRKKQRVKIAYEEIFVKNM [GGL27], the “killing of E. coli” value with E. coli is about 100%. Take “LL-37: antibacterial peptide (LLGDFFRKSKEKIGKEFKRIVQRIKDFLRNLVPRTES; Antibacterial peptide LL-37; UniProt P49913 134-170, looked up)”: the “killing activity in physiological salt or plasma” value in the test with bacteria was “lose their killing activity”. For the substance “RGIIKIKRKRKKQPEKMVRDEIIIERI [American alligator]”, the aPTT clotting time result in test [1] is recorded as “clotting times were prolonged”. “RRLIRIKKKKKQSLKTVGEEIIRGRIQ [Common turkey]”: in test [2], the aPTT clotting time entry is on record as “shortened clotting time”.
